Measurements published in ChEMBL document CHEMBL3228029, “Blood glucose lowering sulfonamides with asymmetric carbon atoms. 3. Related N-substituted carbamoylbenzoic acids” (J Med Chem, 1979).
Activity calls are given as the source filed them. The calls are words filed in the database; no cut-off is given here.

Tests used:
Rattus norvegicus [1] = assay: Hypoglycemic activity in iv dosed rat measured after 1 hr by GOD-Perid method; format: functional
Outline: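 Fed female rats received the compound iv as its Na salt in 0.9% saline at four doses. Blood was sampled 1 h post-injection and glucose measured enzymatically (GOD-Perid). Changes were expressed as percent of the control group, and linear dose-response curves were fitted. ED50 is the dose for 50% reduction of the mean control value, with 95% confidence limits.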

Rattus norvegicus [2] = assay: Hypoglycemic activity in rat at 40 to 937.5 mg/kg, iv measured after 3 hrs by GOD-Perid method; format: functional, organism-based
Outline: (§1)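 Female rats in the fed state were injected iv with the Na salt dissolved in 0.9% saline at four graded doses. Blood samples were taken at 1 and 3 h, and glucose was determined enzymatically by the GOD-Perid method. Effects were expressed relative to the control group (percent control value).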

Rattus norvegicus [3] = assay: Toxicity in rat assessed as suvival at 937.5 mg/kg, iv; format: organism-based; design: dose 937.5 mg/kg, route intravenous; settings: in vivo
Outline: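 Survival was recorded in fed female rats after iv injection of the Na salt in 0.9% saline as the top dose of a four-dose series. Blood glucose was sampled at 1 and 3 h.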

Rattus norvegicus [4] = assay: Hypoglycemic activity in rat at 0.16 to 2.5 mg/kg, iv measured after 3 hrs by GOD-Perid method; format: functional, organism-based; outline: as §1
Rattus norvegicus [5] = assay: Hypoglycemic activity in rat at 0.0064 to 0.1 mg/kg, iv measured after 3 hrs by GOD-Perid method; format: functional, organism-based; outline: as §1
Rattus norvegicus [6] = assay: Hypoglycemic activity in rat at 20 to 375 mg/kg, iv measured after 3 hrs by GOD-Perid method; format: functional, organism-based; outline: as §1
Rattus norvegicus [7] = assay: Hypoglycemic activity in rat at 9.6 to 150 mg/kg, iv measured after 3 hrs by GOD-Perid method; format: functional, organism-based; outline: as §1

With `COc1ccc(F)cc1[C@@H](C)NC(=O)Cc1ccc(C(=O)O)cc1` the ED50 (Rattus norvegicus [1]) was 1180 mg/kg, the Activity (Rattus norvegicus [2]) was “inactive” and the Activity (Rattus norvegicus [3]) was “Toxic”.
For `COc1ccc(F)cc1[C@@H](C)NC(=O)Cc1ccc(S(=O)(=O)Nc2ncc(CC(C)C)cn2)cc1`, the ED50 (Rattus norvegicus [1]) was 0.81 mg/kg and the Activity (Rattus norvegicus [4]) was “inactive”.
With `COc1ccc(F)cc1[C@H](C)NC(=O)Cc1ccc(S(=O)(=O)Nc2ncc(CC(C)C)cn2)cc1` [GLIFLUMIDE] the ED50 (Rattus norvegicus [1]) was 0.02 mg/kg and the Activity (Rattus norvegicus [5]) was “inactive”.
In the case of `COc1ccc(F)cc1[C@H](C)NC(=O)Cc1ccc(C(=O)O)cc1`, the ED50 (Rattus norvegicus [1]) is reported as 63.9 mg/kg and the Activity (Rattus norvegicus [6]) is reported as “inactive”.
With `COCCOc1cnc(NS(=O)(=O)c2ccccc2)nc1` [GLYMIDINE] the ED50 (Rattus norvegicus [1]) was 69.7 mg/kg and the Activity (Rattus norvegicus [7]) was “inactive”.
